Data on one compound can be found in ChEMBL document CHEMBL4680130, “Substituted 4-phenylthiazoles: Development of potent and selective A, A and dual A/A adenosine receptor antagonists” (Eur J Med Chem, 2020).

In assay [1] the target is Adenosine receptor A2a (Rattus norvegicus, UniProt P30543). The assay can be described thus: Displacement of [3H]MSX2 from adenosine receptor A2A in rat brain striatum membranes incubated for 30 mins by radioligand competition assay. In kind it is cell membranes, Cell membrane.
Adenosine receptor A2a (Rattus norvegicus, UniProt P30543), sequence (P30543 whole entry): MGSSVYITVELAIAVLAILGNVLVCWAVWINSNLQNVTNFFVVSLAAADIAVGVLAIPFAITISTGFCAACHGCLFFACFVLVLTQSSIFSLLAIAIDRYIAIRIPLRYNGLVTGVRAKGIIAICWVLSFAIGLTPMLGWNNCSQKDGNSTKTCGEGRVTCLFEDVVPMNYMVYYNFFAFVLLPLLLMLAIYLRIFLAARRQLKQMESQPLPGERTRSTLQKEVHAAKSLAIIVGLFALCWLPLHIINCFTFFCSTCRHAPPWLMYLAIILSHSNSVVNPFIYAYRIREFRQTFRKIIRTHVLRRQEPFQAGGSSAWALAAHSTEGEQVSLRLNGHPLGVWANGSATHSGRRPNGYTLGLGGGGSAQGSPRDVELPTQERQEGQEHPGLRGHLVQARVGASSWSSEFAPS
Assay [2] deals with T1, Adenosine receptor A2b (Homo sapiens, UniProt P29275).
T1 sequence (P29275 whole entry): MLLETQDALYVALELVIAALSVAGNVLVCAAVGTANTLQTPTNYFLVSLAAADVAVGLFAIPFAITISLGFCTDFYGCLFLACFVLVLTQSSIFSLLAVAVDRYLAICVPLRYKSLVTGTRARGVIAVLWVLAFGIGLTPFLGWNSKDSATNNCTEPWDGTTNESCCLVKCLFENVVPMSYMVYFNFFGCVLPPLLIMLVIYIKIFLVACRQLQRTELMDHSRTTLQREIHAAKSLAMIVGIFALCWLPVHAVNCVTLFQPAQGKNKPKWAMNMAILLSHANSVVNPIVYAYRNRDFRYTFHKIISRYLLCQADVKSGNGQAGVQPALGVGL
The assay is described as follows: Displacement of [3H]PSB-603 from human adenosine receptor A2B expressed in CHO cell membranes incubated for 75 mins by radioligand competition assay. The arrangement: species or system Cell membrane. On the technique in general: In a radioligand displacement assay an active substance lowers the binding of a labelled ligand.

For assay [3], the target named is T2, Adenosine receptor A1 (Rattus norvegicus, UniProt P25099).
T2 sequence (P25099 whole entry): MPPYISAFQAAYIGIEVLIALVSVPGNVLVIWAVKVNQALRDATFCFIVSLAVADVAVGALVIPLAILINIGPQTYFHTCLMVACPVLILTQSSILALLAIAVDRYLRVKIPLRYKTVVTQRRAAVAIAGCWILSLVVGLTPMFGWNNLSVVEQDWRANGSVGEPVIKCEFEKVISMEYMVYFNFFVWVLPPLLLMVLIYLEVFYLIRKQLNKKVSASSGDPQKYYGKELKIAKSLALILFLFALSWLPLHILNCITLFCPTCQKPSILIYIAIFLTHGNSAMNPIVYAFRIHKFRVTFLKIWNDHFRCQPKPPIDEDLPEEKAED
The assay is described as follows: Displacement of [3H]CCPA from adenosine receptor A1 in rat brain cortex membranes incubated for 90 mins by radioligand competition assay. In kind it is cell membranes, Cell membrane.

Assay [4] has as its target T3, Adenosine receptor A3 (Homo sapiens, UniProt P0DMS8).
T3 sequence (P0DMS8 whole entry): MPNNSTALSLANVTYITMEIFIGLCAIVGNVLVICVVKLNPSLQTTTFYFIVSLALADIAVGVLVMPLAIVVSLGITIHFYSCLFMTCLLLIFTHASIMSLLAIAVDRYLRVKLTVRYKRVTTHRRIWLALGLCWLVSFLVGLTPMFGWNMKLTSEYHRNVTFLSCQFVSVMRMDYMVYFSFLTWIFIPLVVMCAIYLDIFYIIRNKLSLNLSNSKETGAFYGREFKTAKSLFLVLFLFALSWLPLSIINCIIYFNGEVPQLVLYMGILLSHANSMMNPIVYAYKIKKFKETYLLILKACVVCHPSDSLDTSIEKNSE
The assay is described as follows: Displacement of [3H]PSB-11 from human adenosine receptor A3 expressed in CHO cell membranes incubated for 60 mins by radioligand competition assay. Also noted: species or system Cell membrane.

The target of assay [5] is Adenosine receptor A2a (Rattus norvegicus) (UniProt P30543). The assay is described as follows: Displacement of [3H]MSX2 from adenosine receptor A2A in rat brain striatum membranes at 0.1 uM incubated for 30 mins by radioligand competition assay relative to control. The settings on record: Cell membrane. Summed up:
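A2A binding, [3H]MSX-2 1.0 nM. Membranes: rat brain striatum, or HEK293 cells expressing human A2A. Adenosine deaminase preincubation 20 min, then 30 min at rt in 50 mM Tris-HCl pH 7.4 with 2.5% DMSO. Nonspecific binding defined by 50 µM NECA. GF/B filtration, scintillation counting. Single-concentration percent inhibition, ≥3 experiments in duplicate or triplicate.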

Assay [6] addresses Adenosine receptor A2a (Homo sapiens, UniProt P29274). The assay can be described thus: Displacement of [3H]MSX2 from human adenosine receptor A2A expressed in HEK293 cell membranes incubated for 30 mins by radioligand competition assay. The arrangement: species or system Cell membrane.
For assay [7], the target named is T4, Adenosine receptor A1 (Homo sapiens, UniProt P30542).
T4 sequence (P30542 whole entry): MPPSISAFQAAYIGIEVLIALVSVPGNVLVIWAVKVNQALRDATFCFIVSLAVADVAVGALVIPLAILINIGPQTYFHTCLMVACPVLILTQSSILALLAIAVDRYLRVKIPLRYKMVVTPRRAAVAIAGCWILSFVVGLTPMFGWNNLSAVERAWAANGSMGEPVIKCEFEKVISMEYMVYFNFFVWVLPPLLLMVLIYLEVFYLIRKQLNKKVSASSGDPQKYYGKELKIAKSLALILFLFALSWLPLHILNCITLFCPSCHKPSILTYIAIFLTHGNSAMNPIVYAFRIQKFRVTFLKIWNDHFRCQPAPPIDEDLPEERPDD
The assay can be described thus: Displacement of [3H]CCPA from human adenosine receptor A1 expressed in CHO cell membranes incubated for 90 mins by radioligand competition assay. The arrangement: species or system Cell membrane.

The target of assay [8] is T5, Adenosine receptor A3 (Rattus norvegicus, UniProt P28647).
T5 sequence (P28647 whole entry): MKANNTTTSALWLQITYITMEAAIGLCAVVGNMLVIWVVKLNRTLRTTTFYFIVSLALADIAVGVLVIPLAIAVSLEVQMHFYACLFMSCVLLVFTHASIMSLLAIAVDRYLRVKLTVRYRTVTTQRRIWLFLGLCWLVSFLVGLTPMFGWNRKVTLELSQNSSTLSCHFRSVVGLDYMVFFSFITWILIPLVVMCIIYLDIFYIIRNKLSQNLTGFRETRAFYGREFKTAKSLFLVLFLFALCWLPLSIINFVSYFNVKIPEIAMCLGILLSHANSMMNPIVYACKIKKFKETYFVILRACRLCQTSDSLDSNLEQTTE
The assay is described as follows: Displacement of [3H]NECA from rat adenosine receptor A3 expressed in CHO cell membranes incubated for 60 mins by radioligand competition assay. The arrangement: species or system Cell membrane.

In assay [9] the target is T6, Adenosine receptor A2b (Rattus norvegicus, UniProt P29276).
T6 sequence (P29276 whole entry): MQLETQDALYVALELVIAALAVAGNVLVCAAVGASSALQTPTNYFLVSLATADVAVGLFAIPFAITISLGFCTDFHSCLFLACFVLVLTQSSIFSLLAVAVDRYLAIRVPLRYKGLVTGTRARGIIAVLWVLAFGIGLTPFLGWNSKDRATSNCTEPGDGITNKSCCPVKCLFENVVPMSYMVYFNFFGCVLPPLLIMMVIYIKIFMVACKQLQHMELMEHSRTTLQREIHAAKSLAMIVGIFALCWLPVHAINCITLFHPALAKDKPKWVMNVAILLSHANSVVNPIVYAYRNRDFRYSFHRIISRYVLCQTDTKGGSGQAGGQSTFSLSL
The assay can be described thus: Displacement of [3H]PSB-603 from rat adenosine receptor A2B expressed in CHO cell membranes incubated for 75 mins by radioligand competition assay. Also noted: species or system Cell membrane. Summed up: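 CHO membranes expressing human or rat A2B, [3H]PSB-603 0.3 nM. Nonspecific binding defined by 10 µM DPCPX. Preincubated 20 min with adenosine deaminase, then 75 min at rt in Tris-HCl pH 7.4 with 2.5% DMSO. Filters washed with ice-cold 50 mM Tris-HCl containing 0.1% BSA; scintillation counting.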

Adenosine receptor A2a (Homo sapiens, UniProt P29274), sequence (P29274 whole entry): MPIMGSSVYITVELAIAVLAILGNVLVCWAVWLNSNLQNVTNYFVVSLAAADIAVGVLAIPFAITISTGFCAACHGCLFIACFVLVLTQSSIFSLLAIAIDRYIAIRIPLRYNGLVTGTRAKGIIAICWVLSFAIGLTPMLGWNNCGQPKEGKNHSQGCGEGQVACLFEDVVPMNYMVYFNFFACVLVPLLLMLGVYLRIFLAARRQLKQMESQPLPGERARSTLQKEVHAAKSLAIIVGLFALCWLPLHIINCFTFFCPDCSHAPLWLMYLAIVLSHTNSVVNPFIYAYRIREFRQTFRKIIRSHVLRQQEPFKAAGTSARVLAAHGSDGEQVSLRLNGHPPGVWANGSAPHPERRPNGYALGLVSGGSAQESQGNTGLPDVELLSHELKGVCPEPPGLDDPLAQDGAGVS
Adenosine receptor A2a (Rattus norvegicus), sequence (P30543 whole entry): as the sequence (P30543 whole entry) above

Take `COc1ccc(C(=O)Nc2nc(-c3ccccc3)c(C(=O)c3ccc(Cl)cc3)s2)cc1`: the Ki (usually the dissociation constant of the complex between target and ligand, obtained from inhibition or displacement) on Adenosine receptor A2a [1] was above 1000 nM; on Adenosine receptor A2b [2], above 100 nM; on Adenosine receptor A1 [3] it was 1.01 nM; at Adenosine receptor A3 [4] it was above 1000 nM; on Adenosine receptor A2a [6] it was above 1000 nM; at Adenosine receptor A1 [7] it was 32.3 nM. Further, the figures for the Ki at Adenosine receptor A3 [8] and on Adenosine receptor A2b [9] were above 10000 nM and above 100 nM, respectively. Further, in assay [5], the inhibition (in general, the change of the read-out against control, counted positive when it falls) was determined as 12%.
